Data as given in paper PMC11751479 (Nature Communications, 2025).

How the values were obtained:
Assay in all cases: HPLC assay, Michaelis-Menten regression
Type in all cases: biochemical, Cistanche tubulosa
CtUGT85AF12 = conditions: read-out: apparent KM; UDP-glucose donor; optimal conditions (supplement)
Outline: (§1)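 Recombinant enzyme is expressed in E. coli and purified. Kinetic reactions follow supplementary methods. They are stopped with a double volume of methanol and centrifuged at 12,000 × g for 30 min, and the supernatant is analysed by HPLC. Kinetic constants come from nonlinear Michaelis-Menten regression.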

CtUGT85A191 = conditions: read-out: apparent KM; UDP-glucose donor; optimal conditions (supplement)
Outline: as §1

CtUGT79G13 = conditions: UDP-rhamnose donor; optimal conditions (supplement)
CtUGT73EV1 = conditions: UDP-glucose donor; optimal conditions (supplement)

| Km (CtUGT79G13) [µM] | Km (CtUGT73EV1) [µM] | Compound | Km (CtUGT85AF12) [µM] | Km (CtUGT85A191) [µM] |
| --- | --- | --- | --- | --- |
| – | – | OCCc1ccc(O)cc1 [compound 9, tyrosol] | 9.92 ± 2.2 | 138 ± 22.7 |
| – | – | OCCc1ccc(O)c(O)c1 [compound 10, hydroxytyrosol] | 75.7 ± 12 | 288 ± 36.8 |
| 77.8 ± 6.1 | – | O=C(/C=C/c1ccc(O)c(O)c1)O[C@H]1[C@H](O)[C@@H](O)[C@H](OCCc2ccc(O)c(O)c2)O[C@@H]1CO [compound 18, calA] | – | – |
| – | 135 ± 24.1 | C[C@@H]1O[C@@H](O[C@@H]2[C@@H](O)[C@H](OCCc3ccc(O)c(O)c3)O[C@H](CO)[C@H]2OC(=O)/C=C/c2ccc(O)c(O)c2)[C@H](O)[C@H](O)[C@H]1O [compound 20, acteoside] | – | – |
